Like-named read-outs stand apart in the source and are kept apart here.

The text below walks through data of PMC3994405 (Clinical cancer research : an official journal of the …, 2014).

The assay concerns peptide-MHC reactive CD8 T cells in PBLs from healthy donors. Type of assay: cell-based, human. As to conditions: PBLs after enrichment and 2-3 weeks culture. In short, it runs like this: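 PBLs washed in PBS with 2% FBS and stained with 0.1ug of each PE-coupled peptide-MHC multimer, 1h at 4°C. Anti-PE microbeads were added for 15 min, then magnetic column capture. Enriched cells were expanded 2–3 weeks in X-vivo with 5% human serum, 100 U/ml IL-2, 15 ng/ml IL-15, autologous negative-fraction feeders and anti-CD3/CD28 beads. Cells were then analysed by two-colour combinatorial multimer staining on lymphocyte/single/live/CD8 gates.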

For NLPAYSVARV, the “Healthy Donors: number of times a response was detected/number of investigated HLA matched individuals” value (HLA-A2 restriction) is reported as 1/16. Consider KMALHGLPR, for which the “Healthy Donors: number of times a response was detected/number of investigated HLA matched individuals” value (HLA-A3 restriction) is reported as 1/14.

Regarding TVLGRKMTPK, where the note is “HLA-A3 restriction”, the “Healthy Donors: number of times a response was detected/number of investigated HLA matched individuals” value is 1/14. For VTLRKRWVK, the “Healthy Donors: number of times a response was detected/number of investigated HLA matched individuals” value (HLA-A11 restriction) is recorded as 1/7. As to LPRYFNVTL, the “Healthy Donors: number of times a response was detected/number of investigated HLA matched individuals” value (HLA-B7 restriction) was 1/13. Take SLFSNLMPK: the “Healthy Donors: number of times a response was detected/number of investigated HLA matched individuals” value (HLA-A11 restriction) was 2/7A11.
